Here are results for 34 compounds from ChEMBL document CHEMBL3045564, “Synthesis of photosynthesis-inhibiting nostoclide analogues” (J Agric Food Chem, 2008).

Calls of active or inactive are those of the source. The calls are words filed in the database; no cut-off is given here.

For test [1], the system named is Spinacia oleracea. Kind of test: Inhibition of photosynthesis in isolated Spinacia oleracea (spinach) chloroplasts assessed as reduction in light-driven ferricyanide reduction at 10 uM. The test is classed as functional. A digest of the protocol: (§1)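 Thylakoid membranes from market spinach leaves, homogenized in ice-cold Tricine-NaOH pH 8.0 with NaCl, MgCl2 and 0.4 M sucrose. Osmotically swollen, kept on ice in the dark. Portions with 20 μg chlorophyll incubated at 24 °C with 1 mM K3Fe(CN)6. Run under saturating light (800 μmol m⁻² s⁻¹), A420 read every 30 s for 10 min. Triplicate; percent inhibition versus untreated controls.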

The test system of test [2] is Spinacia oleracea. As to the kind of experiment: Inhibition of photosynthesis in isolated Spinacia oleracea (spinach) chloroplasts assessed as reduction in light-driven ferricyanide reduction at 5 uM. The test is classed as functional. A digest of the protocol:
as §1

Broadly, the inhibition is how much of the control response was suppressed.

On to `O=C1O/C(=C\c2ccc(O)cc2)C=C1Cc1ccccc1`, for which the inhibition in test [1] was found to be 6.5%. Besides, the inhibition result in test [2] is “inactive”.

As to `Cc1ccccc1/C=C1/C=C(Cc2ccccc2)C(=O)O1`, the inhibition was 26% in test [1] and 16.7% in test [2].

For `CN(C)c1ccc(/C=C2/C=C(Cc3ccccc3)C(=O)O2)cc1`, the inhibition in test [1] came out at 7.1%; in test [2], 5.7%.

With `COc1ccc(/C=C2/C=C(Cc3ccccc3)C(=O)O2)cc1O`, the inhibition result in test [1] and in test [2] was “inactive” each time.

Take `COc1ccc(/C=C2/C=C(Cc3ccccc3)C(=O)O2)cc1`: the inhibition came to 15% in test [1] and 8.5% in test [2].

Take `N#Cc1cccc(/C=C2/C=C(Cc3ccccc3)C(=O)O2)c1`: the inhibition entry in test [1] and in test [2] was “inactive” in each case.

On to `O=C1O/C(=C\c2ccccc2F)C=C1Cc1ccccc1`, for which the inhibition in test [1] amounted to 49.5%; in test [2], 24.5%.

For `COc1cc(OC)c(/C=C2\C=C(Cc3ccccc3)C(=O)O2)c(OC)c1`, the inhibition was 43.6% in test [1] and 25.2% in test [2].

`O=C1O/C(=C\c2cccc(F)c2)C=C1Cc1ccccc1`: the values for the inhibition in test [1] and in test [2] were 28.8% and 9.5%, respectively.

For `O=C1O/C(=C\c2cccc(Br)c2)C=C1Cc1ccccc1`, the figures for the inhibition in test [1] and in test [2] were 22.6% and 13.8%, respectively.

With `COc1ccc(OC)c(/C=C2/C=C(Cc3ccccc3)C(=O)O2)c1`, the inhibition came out at 43.5% in test [1] and 30.3% in test [2].

For `O=C1O/C(=C\c2ccc(F)cc2)C=C1Cc1ccccc1`, the inhibition in test [1] was found to be 25.6%; in test [2] it was 9.2%.

For the compound `CN(C)c1cccc(/C=C2/C=C(Cc3ccccc3)C(=O)O2)c1`, the inhibition in test [1] is 38.6%; in test [2], 10.9%.

Consider `CN(C)c1ccc(/C=C2/C=C(Cc3ccccc3)C(=O)O2)c(Cl)c1`, for which the values for the inhibition in test [1] and in test [2] were 25.4% and 13.8%, respectively.

With `Cc1ccc(/C=C2/C=C(Cc3ccccc3)C(=O)O2)cc1`, the inhibition in test [1] turned out to be 8%. Moreover, the inhibition entry in test [2] was “inactive”.

Consider `O=C1O/C(=C\c2ccc([N+](=O)[O-])cc2)C=C1Cc1ccccc1`, for which the inhibition in test [1] was 57.8%; in test [2], 49.8%.

With `O=C1O/C(=C\c2c(F)c(F)c(F)c(F)c2F)C=C1Cc1ccccc1`, the inhibition in test [1] came out at 6.6%. Besides, the inhibition result in test [2] is “inactive”.

On to `O=C1O/C(=C\c2cccc([N+](=O)[O-])c2)C=C1Cc1ccccc1`, for which the inhibition came out at 39.5% in test [1] and 30% in test [2].

On to `O=C1O/C(=C\c2ccc(-c3ccccc3)cc2)C=C1Cc1ccccc1`, for which the inhibition entry in test [1] and in test [2] was “inactive” throughout.

Regarding `O=C1O/C(=C\c2ccc(Cl)cc2)C=C1Cc1ccccc1`, the inhibition in test [1] was found to be 5.8%. Moreover, the inhibition result in test [2] is “inactive”.

On to `CCc1ccc(/C=C2/C=C(Cc3ccccc3)C(=O)O2)cc1`, for which the inhibition in test [1] amounted to 50.7%; in test [2] it was 40.6%.

Consider `O=C1O/C(=C\c2ccccc2C(F)(F)F)C=C1Cc1ccccc1`, for which the results for the inhibition in test [1] and in test [2] were 44.9% and 23.3%, respectively.

`O=C1O/C(=C\c2ccccc2O)C=C1Cc1ccccc1`: the inhibition entry in test [1] and in test [2] was “inactive” in each case.

For `O=C1O/C(=C\c2ccccc2Br)C=C1Cc1ccccc1`, the inhibition in test [1] is 21.8%. Besides, in test [2], the inhibition result is “inactive”.

Regarding `O=C1O/C(=C\c2ccccc2Cl)C=C1Cc1ccccc1`, the inhibition in test [1] is 30.8%; in test [2] it was 19.4%.

Take `O=C1O/C(=C\c2cccc(C(F)(F)F)c2)C=C1Cc1ccccc1`: the values for the inhibition in test [1] and in test [2] were 49.9% and 27.3%, respectively.

Consider `O=C1O/C(=C\c2ccccc2)C=C1Cc1ccccc1`, for which the inhibition in test [1] was 29.2%; in test [2] it was 12.7%.

For `O=C1O/C(=C\c2ccc(Br)cc2)C=C1Cc1ccccc1`, the inhibition entry in test [1] and in test [2] was “inactive” each time.

As for `O=C1O/C(=C\c2cccc(Cl)c2)C=C1Cc1ccccc1`, the inhibition is 20.3% in test [1] and 5.8% in test [2].

In the case of `Cc1cccc(/C=C2/C=C(Cc3ccccc3)C(=O)O2)c1`, the inhibition in test [1] was 16.7%; in test [2], 8%.

With `N#Cc1ccc(/C=C2/C=C(Cc3ccccc3)C(=O)O2)cc1`, the inhibition entry in test [1] and in test [2] was “inactive” in each case.

On to `O=C1O/C(=C\c2cccc(O)c2)C=C1Cc1ccccc1`, for which, in test [1], the inhibition came to 6.9%. The inhibition result in test [2] is “inactive”.

`O=C1O/C(=C\c2ccc(C(F)(F)F)cc2)C=C1Cc1ccccc1`: the inhibition is 55.5% in test [1] and 34% in test [2].

Take `CN(C)C(=O)Nc1ccc(Cl)c(Cl)c1`: the values for the inhibition in test [1] and in test [2] were 95.1% and 93.2%, respectively.
